Values after ≈ are worked out from the molar mass of the structure shown. Active and inactive are the calls of the source. The calls are words filed in the database; no cut-off is given here.
Assays:
Bacillus subtilis [1] = test: Inhibition of ftsZ in Bacillus subtilis assessed as increase in enzyme polymerization kinetics at 5 ug/ml measured for 30 mins by microtiter plate-based light scattering assay; conditions: dose 5.0 µg/ml
In short: (§1)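 Purified recombinant B. subtilis FtsZ was used. Polymerization was followed as light scattering in microtiter plates, read as time-dependent absorbance at 340 nm at several compound concentrations. Vehicle, CIP and LIN served as controls.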

Pseudomonas aeruginosa = test: Antibacterial activity against Pseudomonas aeruginosa ATCC27853 incubated for 24 hrs by CLSI-based broth microdilution method; type: functional
Escherichia coli = test: Antibacterial activity against Escherichia coli ATCC25922 incubated for 24 hrs by CLSI-based broth microdilution method; type: functional; conditions: ATCC 25922
Staphylococcus aureus [2] = test: Antibacterial activity against Staphylococcus aureus clinical isolate incubated for 24 hrs by CLSI-based broth microdilution method; type: functional
Staphylococcus aureus [3] = test: Antibacterial activity against penicillin-resistant Staphylococcus aureus incubated for 24 hrs by CLSI-based broth microdilution method; type: functional
Bacillus pumilus = test: Antibacterial activity against Bacillus pumilus CMCC63202 incubated for 24 hrs by CLSI-based broth microdilution method; type: functional
Staphylococcus aureus [4] = test: Antibacterial activity against Staphylococcus aureus ATCC25923 incubated for 24 hrs by CLSI-based broth microdilution method; type: functional
Staphylococcus aureus [5] = test: Antibacterial activity against methicillin-resistant Staphylococcus aureus ATCC43300 incubated for 24 hrs by CLSI-based broth microdilution method; type: functional
Bacillus subtilis [6] = test: Antibacterial activity against Bacillus subtilis ATCC9372 incubated for 24 hrs by CLSI-based broth microdilution method; type: functional
Staphylococcus aureus [7] = test: In-vivo antibacterial activity against Staphylococcus aureus infected in KM mouse model assessed as reduction in bacterial load in blood at 10 mg/kg, iv administered thrice daily and measured after 48 hrs; type: functional, organism-based
In short: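 Groups of four KM mice (average 20 g) were infected i.v. with 8.5 × 10⁸ CFU of a clinical S. aureus isolate resistant to CIP and ERY, in 0.15 mL saline. Treatment was 10 mg/kg i.v. three times daily. Vehicle was 2% DMAC, 30% PEG400/PG (1:1) and 5% HPβCD in water; vehicle and LIN arms were included. At 48 h, retro-orbital blood (0.1 mL) was plated on TSA for CFU counts.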

Bacillus subtilis [8] = test: Inhibition of ftsZ in Bacillus subtilis assessed as increase in enzyme polymerization kinetics at 10 ug/ml measured for 30 mins by microtiter plate-based light scattering assay; conditions: dose 10.0 µg/ml
Staphylococcus aureus [9] = test: Bactericidal activity against Staphylococcus aureus clinical isolate assessed as reduction in number of colony forming units incubated for 24 hrs followed by re-plating and reincubation on tryptic soy agar plate for 24 hrs; type: functional
Staphylococcus aureus [10] = test: Bactericidal activity against penicillin-resistant Staphylococcus aureus assessed as reduction in number of colony forming units incubated for 24 hrs followed by re-plating and reincubation on tryptic soy agar plate for 24 hrs; type: functional
Staphylococcus aureus [11] = test: Bactericidal activity against methicillin-resistant Staphylococcus aureus ATCC43300 assessed as reduction in number of colony forming units incubated for 24 hrs followed by re-plating and reincubation on tryptic soy agar plate for 24 hrs; type: functional
Staphylococcus aureus [12] = test: Bactericidal activity against Staphylococcus aureus ATCC25923 assessed as reduction in number of colony forming units incubated for 24 hrs followed by re-plating and reincubation on tryptic soy agar plate for 24 hrs; type: functional
Staphylococcus aureus [13] = test: Bacteriostatic activity against Staphylococcus aureus clinical isolate assessed as ratio of MBC to MIC; type: functional
Staphylococcus aureus [14] = test: Bacteriostatic activity against penicillin-resistant Staphylococcus aureus assessed as ratio of MBC to MIC; type: functional
Staphylococcus aureus [15] = test: Bacteriostatic activity against methicillin-resistant Staphylococcus aureus ATCC43300 assessed as ratio of MBC to MIC; type: functional
Staphylococcus aureus [16] = test: Bacteriostatic activity against Staphylococcus aureus ATCC25923 assessed as ratio of MBC to MIC; type: functional
Staphylococcus aureus [17] = test: Potency index, ratio of linezolid MIC to test compound MIC for antibacterial activity against penicillin-resistant Staphylococcus aureus incubated for 24 hrs by CLSI-based broth microdilution method; type: functional
Staphylococcus aureus [18] = test: Potency index, ratio of PC190723 MIC to test compound MIC for antibacterial activity against penicillin-resistant Staphylococcus aureus incubated for 24 hrs by CLSI-based broth microdilution method; type: functional
Staphylococcus aureus [19] = test: Potency index, ratio of linezolid MIC to test compound MIC for antibacterial activity against methicillin-resistant Staphylococcus aureus ATCC43300 incubated for 24 hrs by CLSI-based broth microdilution method; type: functional
Staphylococcus aureus [20] = test: Potency index, ratio of ciprofloxacin MIC to test compound MIC for antibacterial activity against methicillin-resistant Staphylococcus aureus ATCC43300 incubated for 24 hrs by CLSI-based broth microdilution method; type: functional
Staphylococcus aureus [21] = test: Potency index, ratio of PC190723 MIC to test compound MIC for antibacterial activity against methicillin-resistant Staphylococcus aureus ATCC43300 incubated for 24 hrs by CLSI-based broth microdilution method; type: functional
Staphylococcus aureus [22] = test: Bactericidal activity against Staphylococcus aureus clinical isolate assessed as reduction in number of colony forming units at 4XMIC incubated for 9 hrs by Time-kill assay; type: functional
HeLa = test: Cytotoxicity against human Hela cells assessed as reduction in cell viability incubated for 48 hrs by MTT assay; type: cell-based
In short: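 HeLa (human cervical cancer) cells were exposed continuously for 48 h, and viability was read by MTT.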

Bacillus subtilis [23] = test: Inhibition of FtsZ in Bacillus subtilis ATCC9372 assessed as inhibition of bacterial cell elongation by measuring bacterial cell length at 0.25 ug/ml incubated for 18 hrs by phase contrast microscopic analysis (reference value: 2.28 +/- 0.29 um); conditions: dose 0.25 µg/ml
In short: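 Compound at 0.25 μg/mL, compared with untreated cells, imaged by microscopy. For B. subtilis ATCC9372, cell length was measured (n = 15). For S. aureus ATCC CI, cell diameter was measured (n = 15). Mean and SD were reported.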

Staphylococcus aureus [24] = test: Bactericidal activity against Staphylococcus aureus clinical isolate assessed as reduction in number of colony forming units at 1XMIC incubated for 24 hrs by Time-kill assay; type: functional
Staphylococcus aureus [25] = test: Bactericidal activity against Staphylococcus aureus clinical isolate assessed as reduction in number of colony forming units at 2XMIC incubated for 12 hrs by Time-kill assay; type: functional
Staphylococcus aureus [26] = test: Bactericidal activity against Staphylococcus aureus clinical isolate assessed as reduction in number of colony forming units at 0.5 times MIC incubated for 24 hrs by Time-kill assay; type: functional, organism-based
Bacillus subtilis [27] = test: Inhibition of ftsZ in Bacillus subtilis assessed as increase in enzyme polymerization kinetics measured for 30 mins by microtiter plate-based light scattering assay; in short: as §1
Staphylococcus aureus [28] = test: Inhibition of FtsZ in Staphylococcus aureus clinical isolate assessed as inhibition of bacterial cell elongation by measuring bacterial cell diameter at 0.25 ug/ml incubated for 18 hrs by phase contrast microscopic analysis (reference value: 0.79 +/- 0.05 um); conditions: dose 0.25 µg/ml

CCCCc1ccc(C2=NO[C@@H](COc3ccc(F)c(C(N)=O)c3F)C2)cc1
FtsZ polymerization increase (active/inactive call) (Bacillus subtilis [1]): Active
MIC (Pseudomonas aeruginosa): > 64 mg/L
MIC (Escherichia coli): > 64 mg/L
MIC (Staphylococcus aureus [2]): 2 mg/L (≈ 5.15 µM)
MIC (Staphylococcus aureus [3]): 1 mg/L (≈ 2.57 µM)
MIC (Bacillus pumilus): 0.5 mg/L (≈ 1.29 µM)
MIC (Staphylococcus aureus [4]): 4 mg/L (≈ 10.3 µM)
MIC (Staphylococcus aureus [5]): 2 mg/L (≈ 5.15 µM)
MIC (Bacillus subtilis [6]): 0.25 mg/L (≈ 0.644 µM)

CC(=O)NC[C@H]1CN(c2ccc(N3CCOCC3)c(F)c2)C(=O)O1 [LINEZOLID]
Activity (Staphylococcus aureus [7]): Active
inhibition (Bacillus subtilis [8]): inactive
MBC (Staphylococcus aureus [9]): 64 mg/L (≈ 190 µM)
MBC (Staphylococcus aureus [10]): > 64 mg/L
MBC (Staphylococcus aureus [11]): > 64 mg/L
MBC (Staphylococcus aureus [12]): > 64 mg/L
MIC (Pseudomonas aeruginosa): > 64 mg/L
MIC (Escherichia coli): > 64 mg/L
MIC (Staphylococcus aureus [2]): 1 mg/L (≈ 2.96 µM)
MIC (Staphylococcus aureus [3]): 1 mg/L (≈ 2.96 µM)
MIC (Bacillus pumilus): 1 mg/L (≈ 2.96 µM)
MIC (Bacillus subtilis [6]): 0.5 mg/L (≈ 1.48 µM)

NC(=O)c1c(F)ccc(OCc2nc3cc(Cl)cnc3s2)c1F
MIC (Pseudomonas aeruginosa): > 64 mg/L
MIC (Escherichia coli): > 64 mg/L
MIC (Staphylococcus aureus [2]): 1 mg/L (≈ 2.81 µM)
MIC (Staphylococcus aureus [3]): 1 mg/L (≈ 2.81 µM)
MIC (Bacillus pumilus): 0.5 mg/L (≈ 1.41 µM)
MIC (Staphylococcus aureus [4]): 1 mg/L (≈ 2.81 µM)
MIC (Staphylococcus aureus [5]): 1 mg/L (≈ 2.81 µM)
MIC (Bacillus subtilis [6]): 0.5 mg/L (≈ 1.41 µM)

CC[C@H]1OC(=O)[C@H](C)[C@@H](O[C@H]2C[C@@](C)(OC)[C@@H](O)[C@H](C)O2)[C@H](C)[C@@H](O[C@@H]2O[C@H](C)C[C@H](N(C)C)[C@H]2O)[C@](C)(OC)C[C@@H](C)C(=O)[C@H](C)[C@@H](O)[C@]1(C)O [CLARITHROMYCIN]
Ratio (Staphylococcus aureus [13]): inactive
Ratio (Staphylococcus aureus [14]): inactive
Ratio (Staphylococcus aureus [15]): inactive
Ratio (Staphylococcus aureus [16]): 32
MBC (Staphylococcus aureus [9]): inactive
MBC (Staphylococcus aureus [10]): inactive
MBC (Staphylococcus aureus [11]): inactive
MBC (Staphylococcus aureus [12]): 4 mg/L (≈ 5.35 µM)
MIC (Staphylococcus aureus [2]): > 64 mg/L
MIC (Staphylococcus aureus [4]): 0.125 mg/L (≈ 0.167 µM)
MIC (Staphylococcus aureus [5]): > 64 mg/L

O=C(O)c1cn(C2CC2)c2cc(N3CCNCC3)c(F)cc2c1=O
inhibition (Bacillus subtilis [8]): inactive

CCCCc1ccc(C2=NOC(COc3ccc(F)c(C(N)=O)c3F)C2)cc1 (configuration not stated)
Ratio (Staphylococcus aureus [17]): 2
Ratio (Staphylococcus aureus [18]): 2
Ratio (Staphylococcus aureus [19]): 8
Ratio (Staphylococcus aureus [20]): 64
Ratio (Staphylococcus aureus [21]): 4
Activity (Staphylococcus aureus [22]): <1 10^3CFU/ml
IC50 (HeLa): > 64 mg/L
Activity (Staphylococcus aureus [7]): Active
FtsZ polymerization increase (active/inactive call) (Bacillus subtilis [1]): Active
cell length (Bacillus subtilis [23]): 29.3 µm
Activity (Staphylococcus aureus [24]): <1 10^3CFU/ml
Activity (Staphylococcus aureus [25]): <1 10^3CFU/ml
Activity (Staphylococcus aureus [26]): Active
Ratio (Staphylococcus aureus [13]): 1
Ratio (Staphylococcus aureus [14]): 2
Ratio (Staphylococcus aureus [15]): 2
Ratio (Staphylococcus aureus [16]): 1
MBC (Staphylococcus aureus [9]): 0.5 mg/L (≈ 1.29 µM)
MBC (Staphylococcus aureus [10]): 1 mg/L (≈ 2.57 µM)
MBC (Staphylococcus aureus [11]): 0.5 mg/L (≈ 1.29 µM)
MBC (Staphylococcus aureus [12]): 0.5 mg/L (≈ 1.29 µM)
inhibition (Bacillus subtilis [27]): Dose-dependent effect
MIC (Pseudomonas aeruginosa): > 64 mg/L
MIC (Escherichia coli): > 64 mg/L
MIC (Staphylococcus aureus [2]): 0.5 mg/L (≈ 1.29 µM)
MIC (Staphylococcus aureus [3]): 0.5 mg/L (≈ 1.29 µM)
MIC (Bacillus pumilus): ≤ 0.125 mg/L
MIC (Staphylococcus aureus [4]): 0.5 mg/L (≈ 1.29 µM)
MIC (Staphylococcus aureus [5]): 0.25 mg/L (≈ 0.644 µM)
MIC (Bacillus subtilis [6]): 0.5 mg/L (≈ 1.29 µM)
cell diameter (Staphylococcus aureus [28]): 2.41 µm

From ChEMBL document CHEMBL4665863 (Bioorg Med Chem, 2020)
